According to ChEMBL document CHEMBL4513216, “Probing the Open Global Health Chemical Diversity Library for Multistage-Active Starting Points for Next-Generation Antimalarials” (ACS Infect Dis, 2020):

Assay: Toxicity liver stage against HepG2, at 10uM
Assay type: cell-based
Parameters: test concentration 10 uM, cell line HepG2-A16-CD81EGFP
Settings: human, HepG2-A16-CD81EGFP cells; read-out: INHIBITION
In short: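 Uninfected HepG2-A16-CD81EGFP cells, 3 × 10^3 per well, 1536-well, plated on prespotted compound at 10 μM final, parasite-free screening media added to match infected plates; puromycin 10 μM positive, DMSO 0.5% negative; run in parallel with 48 h PbLuc assay at 37 °C, 5% CO2; viability by CellTiter-Glo luminescence, normalized to controls.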

Row | Structure (SMILES) | cytotoxicity at 10 µM [%]
1 | OC[C@@H]1CN2CCN(c3ccccn3)C[C@@H]2[C@H]1c1ccccc1 | -2.41
2 | NC(=O)[C@@H]1CCCN1C(=O)c1csc(-c2ccc(C(F)(F)F)cc2)n1 | -2
3 | COc1cc2[nH]c(=O)c(CN3CCCC3C)cc2c(OC)c1OC (stereo unspecified) | -7.74
4 | CN1CCN(C2CCN(C(=O)CCC3CCCC3)CC2)CC1 | 6.35
5 | COCCN1Cc2ccnn2CC(COCc2cccnc2)C1 (stereo unspecified) | -131
6 | CN1CCCC(CCC(=O)N2CCc3c(nc(CC4CC4)[nH]c3=O)C2)C1 (stereo unspecified) | -8.61
7 | N#CC(NC(=O)CCC1CCC1)c1cnn(-c2ccccc2)c1 (stereo unspecified) | -2.65
8 | Cc1ncsc1C(=O)NCCN1CCCCCC1=O | 12.1
9 | COc1ccc(Br)cc1SCCS(C)(=O)=O | 2.71
10 | Cc1ccccc1N1CCN(CCS(=O)(=O)c2ccc(Br)cc2)CC1 | 18.7
11 | Cc1cccc2ncnc(N3CCOC(C)C3)c12 (stereo unspecified) | 0.00648
12 | Cn1ccnc1CCNS(=O)(=O)c1cccc(Br)c1 | 4.95
13 | Cc1ccnc(OCC(=O)N2CCN(c3ncccn3)CC2)n1 | -0.849
14 | COCC1CN(S(=O)(=O)N(C)C)Cc2cnn(CC3CCCC3)c21 (stereo unspecified) | 12.4
15 | O=C(c1cccnc1)N1CCCC1c1nc(O)cc(-c2ccccn2)n1 (stereo unspecified) | -5.91
16 | CC(C)c1cc(NCC(O)CO)n2nccc2n1 (stereo unspecified) | -24.8
17 | CC(C)N1CCC2(CCCNC2)C1=O (stereo unspecified) | 0.906
18 | Cc1nc2cc(=O)[nH]n2c(C)c1CC(=O)NCCCc1ccccc1 | -7.33
19 | CN1CCCC(c2nccnc2-c2cccc(Cl)c2)C1 (stereo unspecified) | 3.57
20 | COc1ccc(CNc2n[nH]c(C)n2)cc1 | 1.64
21 | O=S(=O)(NC[C@H]1C[C@@H]2CCN1C[C@@H]2CN1CCCCC1)c1ccccc1 | -4.32
22 | O=C1NCC(c2ccc(Cl)cc2)Cc2[nH]c(CCN3CCOCC3)nc21 (stereo unspecified) | -5.68
23 | CCOC(=O)C1CN(CC2CC2)Cc2ncn(CC)c21 (stereo unspecified) | 12.2

Row | Structure (SMILES) | cytotoxicity at 10 µM [%]
24 | O=C(c1cccc(F)c1)N1CCCC1c1ncc2c(n1)CCNC2 (stereo unspecified) | -12.2
25 | N#Cc1cc2c(=O)n(CC(O)Cc3ccccc3)ccc2[nH]c1=O (stereo unspecified) | 2.86
26 | CN(CC(=O)Nc1cc(C(C)(C)C)n[nH]1)S(C)(=O)=O | 5.15
27 | O=c1c2cnc(N3CCCCC3)nc2ccn1Cc1ccco1 | -9.69
28 | COCC1CN(Cc2ccc(OC)cc2)Cc2nn(C)cc21 (stereo unspecified) | 0.976
29 | CCN(C(=O)CCc1ccccc1)C1CC(=O)NC1=O (stereo unspecified) | -7.32
30 | COCCN1CCc2nc(SCc3ccc(F)cc3)[nH]c(=O)c2C1 | -2.33
31 | COc1ccccc1CC1CCCN(C(=O)c2cc[nH]n2)C1 (stereo unspecified) | 6.11
32 | CC(C)Cc1cc(C(=O)NCC2CCN(c3ccccc3F)C2)on1 (stereo unspecified) | 0.075
33 | OCc1csc(N2C[C@@H](CN3CCCCCC3)[C@@H](CO)C2)n1 | 2.65
34 | Cc1csc(C2CCCN(C(=O)c3c[nH]c(C)n3)C2)n1 (stereo unspecified) | -17
35 | CCc1cc(N2CCC(Nc3ccc(Cl)cn3)CC2)ncn1 | 49.1
36 | Cc1cc(C)c(CNC(=O)C(C)Oc2cccc(C#N)c2)c(=O)[nH]1 (stereo unspecified) | 7.42
37 | O=C1NCCN1C1CCN(Cc2nc(-c3ccsc3)no2)CC1 | 44.8
38 | O=C(c1cnccn1)N1CCN2C[C@H](OCc3ccccc3)C[C@H]2C1 | 1.44
39 | CN(C)CC(=O)N1CCc2ncnc(-c3cncnc3)c2CC1 | -2.42
40 | O=C(c1ccoc1)N1C[C@@H]2OCCN(c3ncccn3)[C@@H]2C1 | 5.09
41 | Cc1nnsc1C(=O)N1CCCC(n2nnc3cc(F)ccc32)C1 (stereo unspecified) | 3.49
42 | N#CC1(C(=O)N2CCCN(Cc3cscn3)CC2)CCCCC1 | -2.54
43 | Cc1nc(-c2cccnc2)ncc1C(=O)N1CCC(C(C)N(C)C)CC1 (stereo unspecified) | -1.8
44 | CNC(=O)[C@@]12CCO[C@@H]1CCN(Cc1ccc3c(c1)OCO3)C2 | 1.75
45 | Nc1ccc(C(=O)N2CCCC(c3nccn3Cc3cscn3)C2)cn1 (stereo unspecified) | -4.92
46 | Cc1ccc(C(=O)NCC(O)c2ccc(Cl)s2)c(=O)[nH]1 (stereo unspecified) | -20.7

Row | Structure (SMILES) | cytotoxicity at 10 µM [%]
47 | Cc1cc(C)n(CC2CCCN2C(=O)c2cnc3n[nH]c(C)c3c2)n1 (stereo unspecified) | -2.61
48 | O=C(C1CCCO1)N1CC[C@@H]2CN(Cc3ccccc3)S(=O)(=O)[C@@H]2CC1 (stereo partly specified) | 12.9
49 | CCNC(=O)C(C)(C)NC(=O)NCc1cccc(Br)c1 | 8.44
50 | c1ccc(OC[C@@H]2CCC[C@@]23CNCCO3)nc1 | 9.93
51 | O=C(NCc1cc(C2CC2)n(C2CCCC2)n1)C1CC1 | 2.16
52 | CNC(=O)C(C)(C)NC(=O)c1cc(COc2cccc(C(C)=O)c2)[nH]n1 | 3.69
53 | O=C1CCc2cc(C(=O)NCc3ccc(Cl)s3)ccc2N1 | 3.65
54 | Cc1cc(C)n(-c2ccc(CNCc3cccc(C#N)c3)cn2)n1 | -10.2
55 | CN(C)C(=O)COCC1C[C@@H]2OCCN(Cc3ccco3)[C@H]2C1 (stereo partly specified) | 11.9
56 | Cc1c(C)n2c(SCC(=O)N3CCCCCC3)nnc2[nH]c1=O | 0.0868
57 | O=C(CCS(=O)(=O)c1ccccc1)NCCCn1cccn1 | 12
58 | Cc1ccc(S(=O)(=O)N2CCN(CCC(N)=O)CC2)s1 | -9.88
59 | CCCC(=O)NC1CCN(c2ccccc2S(=O)(=O)CC)CC1 | -2.78
60 | NC(=O)NCC(=O)N1CCCC(c2nccn2Cc2ccncc2)C1 (stereo unspecified) | 5.07
61 | Cc1cc(C(=O)NCCC2CCN(C)CC2)ccc1N(C)S(C)(=O)=O | 5.82
62 | CC(C(=O)Nc1ccc(N2CCOCC2)nc1)n1cncn1 (stereo unspecified) | -33.9
63 | Cc1nc(C2CCCN2CC(=O)N(Cc2ccsc2)C2CC2)no1 (stereo unspecified) | -12.1
64 | Cc1cc(C2CCCN(Cc3nnc(Cc4ccccc4)o3)C2)n[nH]1 (stereo unspecified) | -5.78
65 | COc1ccccc1CC1CCCN(CCC#N)C1 (stereo unspecified) | 1.73
66 | CN1C(=O)CC(c2ccccc2)C12CCN(c1ncccn1)CC2 (stereo unspecified) | -99.4
67 | CN(CCCc1nccn1C)C(=O)C1CCN(C(=O)C2CCCC2)CC1 | -15.3
68 | Cc1nc(N(C)C)nc2c1COCC21CCN(C(=O)NC(C)C)C1 (stereo unspecified) | -13
69 | O=C1CC2(CCCCN2CC2CC2)CN1c1ccccc1 (stereo unspecified) | 4.86

Row | Structure (SMILES) | cytotoxicity at 10 µM [%]
70 | CN1C[C@@H](n2cnc(-c3ccccc3)c2-c2ncc[nH]2)C[C@H]1C(=O)O | -4.75
71 | CCS(=O)(=O)N1CCC2(CCC(N3CCCC3)c3ccccc32)CC1 (stereo unspecified) | 0.257
72 | OCC1(O)CCN(c2ccnc3c(C(F)(F)F)cccc23)CC1 | -14.8
73 | COCc1ncn2c1CN(C(=O)c1cnc3ccccc3c1)CC2 | -2.39
74 | COCC(O)CN(C)C(=O)NC1CCN(Cc2ccccn2)CC1 (stereo unspecified) | -0.0353
75 | CN(C)c1nccc(N(C)Cc2nc3ccccc3n2C)n1 | 0.482
76 | Nc1cc(-c2cccc3c2CCNC3)ncn1 | -8.27
77 | CC(=O)N1CCN(C(=O)c2ccc3ccn(C)c3c2)CC1 | -0.173
78 | CN1CCN2C(=O)N(C3CCCCC3)C[C@H]2C1 | -3.1
79 | O=C(C1CC=CC1)N1CC[C@@H](O)[C@H]1Cc1cccnc1 | -99.4
80 | c1ccc(OCCN2CCC(c3cnccn3)CC2)cc1 | 7.56
81 | CCn1nc(C)cc1C(=O)N1C[C@@H]2C[C@@H](c3nnc(C)[nH]3)O[C@@H]2C1 | -1.87
82 | Cc1nnc(CN(C)C2CCN(Cc3nnc(C4CCC4)o3)C2)n1C (stereo unspecified) | -8.15
83 | CN1C(=O)C2(CCN(CC3CC3)CC2)c2ccccc21 | 3.16
84 | CC(O)CN1CCN(Cc2coc(-c3cccc(Cl)c3)n2)CC1 (stereo unspecified) | -4.73
85 | CCN1CCC(N[C@@H]2CC[C@@H]2NC(=O)Cc2csc(C)n2)CC1 | 1.82
86 | CC(C)(C)n1ncc2c(=O)[nH]c(N3CCC4(CCCCC4)C3)nc21 | -7.72
87 | CNS(=O)(=O)c1ccc(C(=O)Nc2ccc3c(c2)C(=O)NC3)cc1 | -8.04
88 | Cc1ncc(CN(C)C(=O)c2ccc(N3CCOCC3)c(F)c2)s1 | 5.66
89 | OC(COCc1ccccc1)CSc1nnc2ccccn12 (stereo unspecified) | 2.95
90 | CN(C)C(=O)CN1CCOCC2(CCN(c3ncc(F)cn3)CC2)C1 | 0.419
91 | COC(=O)c1ccc2nc(CO[C@H]3CN(CC4CC4)C[C@H]3F)[nH]c2c1 | 2.52
92 | Cc1ccc(-c2cccc(CC3(C(=O)O)CCOCC3)c2)c(C)c1 | -29.8

Row | Structure (SMILES) | cytotoxicity at 10 µM [%]
93 | Cc1cc(C2CCCN(CC(=O)N3CCCc4ccccc43)C2)n[nH]1 (stereo unspecified) | -4.14
94 | COc1nc(C)cc(C)c1CNC(=O)N(C)Cc1cnn(C)c1 | -4.64
95 | Cn1cc(C(=O)N2CCCCC2CCc2ccccc2)cn1 (stereo unspecified) | -7.45
96 | CC1CCC(NC(=O)c2nn(C)cc2Br)CC1 (stereo unspecified) | -3.76
97 | Cc1cc(CN2CCC(C3CCN(CC(C)C)CC3)C2)[nH]n1 (stereo unspecified) | -8.71
98 | Cc1nc(CN2CCCn3cnc(COC(C)C)c3C2)cs1 | -73.4
99 | O=C(c1ncn2c1CNS(=O)(=O)c1ccccc1-2)N1CCCCCC1 | 9.79
100 | O=C(NCCc1nccs1)C1CCCN(Cc2ccco2)C1 (stereo unspecified) | 1.5
101 | CCS(=O)(=O)CC(=O)NC(c1ccccc1)C1CCCCC1 (stereo unspecified) | -4.01
102 | Cc1nc(CNC(=O)N2CCN(c3ccc(Cl)cn3)CC2)no1 | -13.1
103 | OCc1cn(Cc2cccc(F)c2)nn1 | 8.95
104 | COCCN1CCC2(CC1)CC(NC(=O)CN(C)C)c1ccccc1O2 (stereo unspecified) | 0.169
105 | Cc1cccc(C)c1-n1nnnc1C1(NCc2ccco2)CCCC1 | 12.9
106 | O=C1CC(CNc2cncc(Br)c2)c2ccccc2N1 (stereo unspecified) | -5.19
107 | COc1cccc(N2CCN(C(=O)CO)CC2=O)c1 | 0.995
108 | NC(=O)CC1CCN(C(=O)c2cnc(-c3ccccc3F)s2)CC1 | -0.608
109 | c1coc(-c2nnc(CN3CCCC(CN4CCCCCC4)C3)o2)c1 (stereo unspecified) | -10.5
110 | N#Cc1ccc(SCCC(=O)NC(N)=O)cc1 | -2.66
111 | Cc1cnn(CC2CCCN2C(=O)c2c(C)noc2C)c1 (stereo unspecified) | -6.02
